# Experimental data from different studies.
# Compare with care: the assays were run in different laboratories.
# Organism: Salmonella enterica
# Observed: microbial growth
SMILES,test,system,conditions,MIC
[H]/N=C(/N)N[C@H]1[C@H](O)[C@@H](O)[C@H](O[C@@H]2O[C@@H](C)[C@](O)(C=O)[C@H]2O[C@@H]2O[C@@H](CO)[C@H](O)[C@@H](O)[C@@H]2NC)[C@@H](N/C(N)=N\[H])[C@@H]1O,,CHOLERAESUIS,"20 h, pH 7",4100 µg/mL
O=C1NN=C(N=Cc2ccc(O)cc2O)C1=NNn1c(-c2ccccc2)nc2ccccc2c1=O,broth dilution,PARATYPHI,24 h,53.5 µM
CCCCCCCCCCCC(=O)OC[C@H]1O[C@@H](n2cc(C)c(=O)[nH]c2=O)C[C@@H]1OC(=O)c1ccc(C(C)(C)C)cc1,broth dilution,TYPHI,,0.5 µg/mL
CC1(C)S[C@@H]2[C@H](NC(=O)[C@H](N)c3ccccc3)C(=O)N2[C@H]1C(=O)O,broth dilution,PARATYPHI,16 h,32 µg/mL
CO[C@H]1O[C@H](COC(c2ccccc2)(c2ccccc2)c2ccccc2)[C@@H](OC(=O)c2ccc(C(C)(C)C)cc2)[C@H](OC(=O)c2ccc(C(C)(C)C)cc2)[C@H]1OC(=O)c1ccc(C(C)(C)C)cc1,broth dilution,TYPHI,,2 µg/mL
CCn1cc(C(=O)O)c(=O)c2ccc(C)nc21,broth dilution,TYPHI,24 h,15.6 µg/mL
O=C(N[C@H](CO)[C@H](O)c1ccc([N+](=O)[O-])cc1)C(Cl)Cl,,CHOLERAESUIS,"20 h, pH 5.5",2 µg/mL
CCCCCCCCCCCC(=O)OC[C@H]1O[C@@H](n2cc(C)c(=O)[nH]c2=O)C[C@@H]1O,broth dilution,TYPHI,,1 µg/mL
C[C@H]1[C@H](NC(=O)/C(=N\OC(C)(C)C(=O)O)c2csc(N)n2)C(=O)N1S(=O)(=O)O,agar dilution,TYPHI,,≤ 0.03 µg/mL
CO/N=C(\C(=O)N[C@@H]1C(=O)N2C(C(=O)O)=C(CSC(=O)c3ccco3)CS[C@H]12)c1csc(N)n1,,ENTERITIDIS,"20 h, pH 5.5",1 µg/mL
CC1=NN(CNc2ccc(C(=O)O)cc2)C(=O)C1=NNn1c(-c2ccccc2)nc2ccccc2c1=O,broth dilution,PARATYPHI,24 h,50.5 µM
CS(=O)(=O)c1ccc([C@@H](O)[C@@H](CF)NC(=O)C(Cl)Cl)cc1,,CHOLERAESUIS,"20 h, pH 7",4 µg/mL
CC(=O)NCN1N=C(C)C(=NNn2c(-c3ccccc3)nc3ccccc3c2=O)C1=O,broth dilution,PARATYPHI,24 h,59.9 µM
C[C@H]1COc2c(N3CCN(C)CC3)c(F)cc3c(=O)c(C(=O)O)cn1c23,agar dilution,TYPHI,,≤ 0.03 µg/mL
CC1=NN(CNc2ccc(Cl)cc2)C(=O)C1=NNn1c(-c2ccccc2)nc2ccccc2c1=O,broth dilution,PARATYPHI,24 h,103 µM
CCN1CCN(c2cc3c(cc2F)c(=O)c(C(=O)O)cn3C2CC2)CC1,,CHOLERAESUIS,"20 h, pH 7.2",0.0625 µg/mL
O=C1NN=C(N=Cc2ccccc2)C1=NNn1c(-c2ccccc2)nc2ccccc2c1=O,broth dilution,PARATYPHI,24 h,114 µM
CO/N=C(\C(=O)N[C@@H]1C(=O)N2C(C(=O)O)=C(CSc3nc(=O)c(=O)[nH]n3C)CS[C@H]12)c1csc(N)n1,,CHOLERAESUIS,"20 h, pH 5.5",0.125 µg/mL
O=C(O)c1cn(C2CC2)c2cc(N3CCNCC3)c(F)cc2c1=O,broth dilution,TYPHI,24 h,62.5 µg/mL
CC1=NN(CNc2ccccc2[N+](=O)[O-])C(=O)C1=NNn1c(-c2ccccc2)nc2ccccc2c1=O,broth dilution,PARATYPHI,24 h,50.4 µM
